Consider twelve compounds from ChEMBL document CHEMBL3351460, “Structure-Metabolism Relationships in the Glucuronidation of d-Amino Acid Oxidase Inhibitors” (ACS Med Chem Lett, 2014).

Data set [1] can be described thus: Drug metabolism in human liver microsomes assessed as glucuronidation of compound measured as compound remaining after 60 mins by LC/MS analysis. The format is ADME. The following applies: read-out: Stability. Put shortly: (§1)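 Human liver microsomes (0.5 mg protein/mL) incubated with compound at 37 °C in the presence of UDPGA (2 mM), with a UDPGA-free control incubation. Remaining parent compound quantified after 30 and 60 min and expressed as % remaining.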
A general note: Liver microsomes are vesicles of endoplasmic reticulum, rich in cytochrome P450 enzymes.

Data set [2] is described as follows: Drug metabolism in rat liver microsomes assessed as glucuronidation of compound measured as compound remaining after 30 mins by LC/MS analysis. The following applies: read-out: Stability. The class given is ADME. Put shortly:
(§2)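 Liver microsomes (mouse or rat), 0.5 mg protein/mL, incubated at 37 °C with UDPGA (2 mM) as cofactor for glucuronidation. Parent compound remaining was quantified after 30 and 60 min and expressed as % remaining.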

Data set [3] can be described thus: Drug metabolism in rat liver microsomes assessed as glucuronidation of compound measured as compound remaining after 60 mins by LC/MS analysis. The following applies: read-out: Stability. The format is ADME. Put shortly:
as §2

Data set [4] can be described thus: Plasma clearance in CD1 mouse at 30 mg/kg, po and 10 mg/kg, iv. The class given is ADME, organism-based.
Data set [5] in a line: Drug metabolism in human liver microsomes assessed as glucuronidation of compound measured as compound remaining after 30 mins by LC/MS analysis. The format is ADME. The following applies: read-out: Stability. Put shortly:
as §1

Data set [6] can be described thus: Drug metabolism in mouse liver microsomes assessed as glucuronidation of compound measured as compound remaining after 30 mins by LC/MS analysis. The class given is ADME. The following applies: read-out: Stability. Put shortly:
as §2

Data set [7] is described as follows: Drug metabolism in mouse liver microsomes assessed as glucuronidation of compound measured as compound remaining after 60 mins by LC/MS analysis. The class given is ADME. The following applies: read-out: Stability. In a few lines: as §2
Data set [8] can be described thus: Oral bioavailability in CD1 mouse at 30 mg/kg. The class given is ADME, organism-based. The following applies: in vivo.
The target of another data set is D-amino-acid oxidase (Homo sapiens, UniProt P14920). Description: Inhibition of human D-amino acid oxidase.
Chain of D-amino-acid oxidase (P14920 whole entry): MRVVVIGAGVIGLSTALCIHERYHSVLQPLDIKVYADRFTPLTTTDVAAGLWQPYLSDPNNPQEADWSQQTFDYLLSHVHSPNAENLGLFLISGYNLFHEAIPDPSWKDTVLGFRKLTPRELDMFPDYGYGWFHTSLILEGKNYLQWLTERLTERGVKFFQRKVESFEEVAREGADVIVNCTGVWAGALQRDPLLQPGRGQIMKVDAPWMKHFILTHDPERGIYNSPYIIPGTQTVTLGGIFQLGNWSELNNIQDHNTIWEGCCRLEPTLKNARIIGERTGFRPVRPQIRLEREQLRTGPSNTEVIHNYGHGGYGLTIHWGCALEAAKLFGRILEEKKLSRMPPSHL

Molecules are shown by their SMILES.

`O=c1[nH]nc(CCc2cc(F)cc(F)c2)cc1O`: the remaining at 1 h was 62% in data set [1], 51% in data set [3] and 59% in [7]. Also, the remaining at 0.5 h in [2] came to 69%; in data set [5] it was 81%; in data set [6] it was 77%. For the same compound, the clearance in data set [4] came out at 39 mL/min/kg. Moreover, the bioavailability in data set [8] came to 31%.

As to `O=c1cc(CSc2ccc(Cl)c(Cl)c2)occ1O`, in [6], the remaining at 0.5 h stood at 20%. Besides, the remaining at 1 h in data set [7] worked out at 5%.

For `O=c1[nH]c2cc(F)ccc2cc1O`, the remaining at 0.5 h in data set [2] and in data set [6] was less than 1% in each case. Moreover, the remaining at 1 h in data set [3] and in [7] was less than 1% in each case.

Turning to `Oc1noc2cc(Cl)ccc12`, the remaining at 0.5 h in data set [6] worked out at 58%. The remaining at 1 h in data set [7] was 33%.

On to `O=c1[nH]cc(CCc2ccccc2)cc1O`, for which the remaining at 0.5 h in [6] came to 5%. In [7], the remaining at 1 h was found to be 3%.

Take `O=C(O)c1cc(CCc2ccc(Cl)cc2)n[nH]1`: on D-amino-acid oxidase, the IC50 was less than 1000 nM. In addition, the remaining at 0.5 h in [6] came to 103%. In data set [7], the remaining at 1 h stood at 102%.

Turning to `O=c1oc2ccccc2cc1O` [3-HYDROXYCOUMARIN], the remaining at 0.5 h in [6] was less than 1%. In addition, the remaining at 1 h in data set [7] was less than 1%.

On to `O=c1[nH]c2cccc(Cl)c2cc1O`, for which the remaining at 0.5 h in data set [2] and in data set [6] was less than 1% throughout. Moreover, the remaining at 1 h in [3] and in [7] was less than 1% in each case.

As for `O=c1[nH]c2c(F)cc(F)cc2n1O`, the remaining at 0.5 h in data set [6] was less than 1%. Moreover, the remaining at 1 h in [7] is less than 1%.

`O=c1[nH]c2ccccc2cc1O`: the remaining at 0.5 h in data set [6] was less than 1%. Besides, in data set [7], the remaining at 1 h was less than 1%.

`O=C(O)c1cc2sccc2[nH]1`: in data set [6], the remaining at 0.5 h came out at 98%. Moreover, the remaining at 1 h in data set [7] came to 100%.

On to `Cc1cc(C(=O)O)n[nH]1`, for which the remaining at 0.5 h in [6] was determined as 92%. Further, in data set [7], the remaining at 1 h came to 78%.

Usually bioavailability stands for the share of a dose that reaches the circulation, judged against a reference dose that is usually intravenous. Read a high bioavailability as good availability. By IC50 is commonly meant the concentration that gives 50% inhibition. Read a low IC50 as inhibition by little substance.
